Bioassay records: PubChem, several laboratories
FID counter: compounds displacing fluorescent DNA intercalator, primary screen, artefact control for HCV NS3 helicase inhibitor project, biochemical, FID fluorescence; inhibition, % at 7.9 µM; 0.17% of 290,000 active; DNA fluorescent intercalator displacement; in the data active = inhibition above about 37%;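 note: 0% = vehicle and 100% = reference compound; higher means more ethidium bromide displaced from hairpin DNA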
NS3 helicase inh: inhibitors of HCV NS3 helicase, primary screen, biochemical, Cy5 molecular beacon fluorescence. inhibition, % at 10.9 µM. Hepatitis C virus NS3 helicase. AID 1800, 2009. 0.56% of 290,000 active. NS3 helicase DNA unwinding;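 active = inhibition above the mean of all tested compounds plus 3 SD, set per campaign, cut at about 35% in these data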;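 note: 0% = DMSO wells and 100% = thioflavine S control wells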
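Test system: hepatitis C virus NS3 helicase domain fragment enzyme. Also added: annealed dual-labelled DNA beacon duplex, ATP-started. Timing: 60 min unwinding reaction at 25 °C after ATP addition. Technique: Cy5 fluorescence. Measure: % inhibition of unwinding.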
SUMO HTRF inh: inhibitors of in vitro SUMOylation cascade, primary screen, biochemical, HTRF, uHTS | 0.36% of 290,000 active | inhibition, % at 35 µM | HTRF SUMOylation assay, SAE1/SAE2 + UBC9 | SUMO-conjugating enzyme UBC9 (Homo sapiens), P63279; in the data active = inhibition above about 50%, passing the limit was not always enough; inconclusive = no clear call, values can overlap the other calls
Target sequence (P63279 whole entry, looked up): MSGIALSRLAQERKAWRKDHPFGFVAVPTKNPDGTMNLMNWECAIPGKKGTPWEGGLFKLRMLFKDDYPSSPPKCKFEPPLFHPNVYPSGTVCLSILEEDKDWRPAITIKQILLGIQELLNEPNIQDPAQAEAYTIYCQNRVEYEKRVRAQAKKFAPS
IMP-1 inh: IMP-1 metallo-beta-lactamase inhibitors, primary screen, biochemical, epi-absorbance readout, Pseudomonas aeruginosa enzyme. purified IMP-1, nitrocefin hydrolysis, epi-absorbance fluorescence. inhibition, % at 5.6 µM. 0.45% of 290,000 active;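 active = inhibition above the mean plus 3 SD of all compounds in the same screening run, cut at about 4.5% in these data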;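 note: 0% = IMP-1 with DMSO and 100% = DMSO wells lacking enzyme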
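assay system = purified recombinant IMP-1 metallo-beta-lactamase enzyme | schedule = 15 min preincubation plus 25 min reaction at 25 °C | signal = Epi-absorbance fluorescence, 480 nm excitation, 530 nm emission | read-out basis = percent inhibition from optical density relative to buffer-blank wells | controls = IMP-1 with DMSO as 0%, enzyme-free DMSO as 100%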
VIM-2 inh: VIM-2 metallo-beta-lactamase inhibitors, primary screen, biochemical, epi-absorbance readout, Pseudomonas aeruginosa enzyme | purified VIM-2, nitrocefin hydrolysis, epi-absorbance fluorescence | inhibition, % at 5.6 µM | 0.89% of 290,000 active;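 active = inhibition above the mean of all tested compounds plus 3 SD, cutoff set per screening run, cut at about 7.5% in these data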;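 note: red hydrolysis product quenches plate fluorescence so inhibitors raise well fluorescence; 0% = enzyme with DMSO and 100% = DMSO without enzyme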
Starred values were filed as active, the others as inactive; ? = inconclusive; · = no result shown. An excerpt weighted towards active compounds, which were near 2.1% of everything screened.

SMILES	FID counter	NS3 helicase inh	SUMO HTRF inh	IMP-1 inh	VIM-2 inh
Cc1ccc(NC(=O)CN2C(=O)S/C(=C/c3ccc(-c4cccc(C(=O)O)c4)o3)C2=O)cc1	-10	21	81*	-3	-3
NS(=O)(=O)c1ccc(NC(=S)NC(=O)c2ccc(-c3ccccc3)cc2)cc1	-5	-8	4	5.5*	0
Cc1ccc(NC(=O)C2=C(C(=O)O)CCCC2)cc1F	-2	5	5	7.9*	1
c1coc(C2=Nc3cccc4cccc(c34)N2)c1	1	2	94*	-4	-2
CSc1nnc(-c2ccc(NC(N)=S)cc2)o1	-3	13	0	4.6*	1
Clc1ccc(CN2CCN(c3ncccn3)CC2)cc1	1	32	-7	1	0
CCN(C(=O)CSc1nc2cc(S(=O)(=O)N(CC)CC)ccc2o1)C1CCS(=O)(=O)C1 (stereo not given)	-27	4	6	0	-2
CC(C)(C)NC(=O)CON=C1c2ccccc2-c2ccccc21	-17	-9	-5	-1	-4
COc1ccc(Nc2nccc(-c3cccc(N)c3)n2)cc1	-1	-16	-8	0	0
COc1cccc(CN(C(=O)c2ccc([N+](=O)[O-])cc2)C2CCS(=O)(=O)C2)c1 (stereo not given)	-11	-11	6	-1	-1
Cn1nc(C(C)(C)C)c([N+](=O)[O-])c1C(=O)NC1CCCCC1	-6	-3	-12	-4	-7
CCn1c2ccccc2c2cc([N+](=O)[O-])ccc21	7	1	0	-2	-7
COc1ccc(CNC(=O)COC(=O)c2cc(-c3ccco3)nc3ccccc23)cc1	-20	17	57*	0	-3
CCN1CCN(c2ccc(S(=O)(=O)N3CCCCC3)cc2NC(=O)/C=C/c2cccc(OC)c2OC)CC1	38*	-44	-7	-3	1
CCOc1ccc(N2CC(=O)SC2=S)cc1	-6	18	-5	-3	-3
Cc1cccc(NC(=S)NNC(=O)CCn2nc(C)c([N+](=O)[O-])c2C)c1	-2	-5	-9	-7	8.2*
Cc1cc(-c2n[nH]c(=S)n2-c2ccccc2C)cs1	-13	-10	12	-3	11*
Cc1ccc(Cl)cc1N1CCN(C(=O)c2ccc3c(c2)CCN3S(C)(=O)=O)CC1	-59	10	-5	0	-3
Cc1cc(NC(=O)C2C3C(=O)N(CC4CCCO4)C(C(=O)NC(C)(C)C)C34C=CC2(C)O4)no1 (stereo not given)	-4	-3	2	-2	-3
CCOC(=O)c1cnc(-n2nc(C)cc2C)nc1Nc1ccc(OC)cc1	-5	3	16	-4	11*
Cc1cccc(-c2nc(CS(=O)CC(=O)N3CC(C)CC(C)C3)c(C)o2)c1 (stereo not given)	-50	-5	4	-2	0
CC(C)(c1ccccc1)c1ccc(OCCCN2CCNCC2)cc1	24	-57	2	-2	2
CCCCNC(=O)c1ccc2nc(-c3ccco3)c(-c3ccco3)nc2c1	-9	20	30	-2	-4
Cc1[nH]n(-c2ccccc2)c(=O)c1N=Nc1ccc(C(N)=O)cc1	-14	1	10	-2	12*
O=C(N/N=C\c1cn[nH]c1-c1ccc(Cl)cc1)c1cccs1	-12	-1	52*	-4	-5
SMILES	FID counter	NS3 helicase inh	SUMO HTRF inh	IMP-1 inh	VIM-2 inh
CCN(CC)c1ccc(/C=C2\C(=O)c3ccc(C(=O)O)cc3C2=O)cc1	-13	12	23	0	-4
CCn1c(=O)c2cc(C(=O)NCCCOC)sc2c2ccccc21	-26	-13	-8	-2	9.0*
Cc1nn2c(NCCN3CCOCC3)c3c(nc2c1-c1ccccc1)CCCC3	-4	-6	-15	-1	-2
CC(C)c1ccc(-c2nc(N3CCCCC3)[nH]c(=O)c2C#N)cc1	-4	2	-30	-2	-2
Cc1ccc(-c2nn(-c3ccccc3)cc2CC(=S)N2CCOCC2)cc1	-19	-8	4	-3	-1
Cc1cc(OCC(O)CNC(C)c2ccccc2)ccc1C(C)C (stereo not given)	41*	-49	-5	1	0
CNC(=S)N/N=C/c1ccc(-c2cc([N+](=O)[O-])ccc2Cl)o1	-2	-6	21	-2	-1
Cc1cccc(NC(=O)COC(=O)c2ccc3c(c2)OCO3)c1C	-1	1	9	-3	-2
Cc1ccccc1N1C(=O)c2ccccc2C1O (stereo not given)	-2	9	20	1	1
Cc1nn(CC(=O)N2CCN(C)CC2)c(=O)c2c1sc1ccccc12	8	7	7	-4	11*
O=S(=O)(Cc1ccccc1)NCCc1cccc(Cl)c1	-11	-1	-1	-3	-2
CCOc1ccc(/C=N/OCC(=O)NCc2ccc3c(c2)OCO3)cc1OC	-18	-8	1	-1	1
CC(=O)c1ccc(NC(=S)Nc2cccc3cnccc23)cc1	2	2	98*	-3	6
O=C(Cn1c(=O)oc2ccccc21)N1CCOCC1	-2	-9	7	-3	-2
CC(C)(C)NCC(O)CON=C1c2ccccc2-c2ccccc21 (stereo not given)	45*	-37	4	1	7.8*
COc1ccc2nc3cccc(OC)c3nc2c1	5	2	61	0	7.7*
COc1ccc(C2=C(SC)CC2=NC(C)(C)C)cc1	-5	9	8	-2	-2
Cc1nc2nc(-c3cccnc3)nn2c(C)c1Cl	-4	9	-10	0	11*
COc1cccc2c1-c1c(C(=O)O)cccc1C2=O	-1	-5	8	-3	-2
Cc1ccc2nc(C)cc(Nc3ccc4c(c3)OCCO4)c2c1	-1	0	-8	-2	11*
Cc1cc(=O)n2c3ccccc3n(CC(O)CN3CCCC3)c2c1C#N (stereo not given)	6	-1	-5	-3	5
Nc1ccc(Br)c2c1C(=O)c1ccccc1C2=O	19	-1	-44	-3	10*
CN1C(=O)c2cccc3c(S(=O)(=O)NCCc4ccccc4)ccc1c23	-17	-4	56*	-2	-1
CN(C)c1cc(NC(=O)CN2CCCC2)c2ccccc2n1	55*	11	21	-2	0
C=CCn1c(N)c(C(=O)Nc2ccccc2)c2nc3ccccc3nc21	7	-8	91*	-1	1
